# Screening results as filed in PubChem BioAssay.
# PP1 inh: blocks human PP1-alpha phosphatase, a PP5 counter-screen. P62136. purified PP1alpha, OMFP fluorescence. inhibition, % at 6.7 µM. 320,000 tested, 0.9% active. AID 2235;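 active = inhibition above the mean inhibition of all tested compounds plus 3 SD, computed separately for each screening campaign, cut at about 15% in these data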
# Target sequence (P62136 whole entry, looked up): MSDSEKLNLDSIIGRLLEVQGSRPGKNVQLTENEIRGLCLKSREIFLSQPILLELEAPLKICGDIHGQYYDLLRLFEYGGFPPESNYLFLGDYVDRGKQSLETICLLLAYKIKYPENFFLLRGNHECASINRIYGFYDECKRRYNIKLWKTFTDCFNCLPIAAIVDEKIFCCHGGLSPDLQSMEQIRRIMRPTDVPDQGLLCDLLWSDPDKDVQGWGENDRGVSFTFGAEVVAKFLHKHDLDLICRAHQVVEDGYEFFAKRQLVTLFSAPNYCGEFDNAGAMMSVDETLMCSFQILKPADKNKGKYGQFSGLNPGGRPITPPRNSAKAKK
# pCIP destab: compounds decreasing mouse p/CIP protein stability. F442A p/CIP-EGFP cells, EGFP fluorescence, 16 h. AID 1984. Q05BA5. decrease of EGFP signal, % at 10 µM. 290,000 tested, 0.01% active;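 active = EGFP signal decrease of at least 30% at 10 µM or well 3 SD below plate mean, unless failing retest; inactive = the rest, including hits failing retest or dose response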
# UBC13 inh: blocks human UBC13 polyubiquitin chain formation; TR-FRET; inhibition, % at 20 µM; 330,000 tested, 0.47% active; in the data active = inhibition above about 45%, passing the limit was not always enough; inconclusive = no clear call, values can overlap the other calls
# Target sequence (P61088 whole entry, looked up): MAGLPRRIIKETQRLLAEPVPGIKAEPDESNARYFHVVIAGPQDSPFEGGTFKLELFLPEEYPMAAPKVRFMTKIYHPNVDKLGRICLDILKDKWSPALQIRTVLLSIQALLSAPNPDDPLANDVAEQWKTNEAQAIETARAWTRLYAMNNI
# AI-2 QS modul: modulates the Vibrio harveyi AI-2 quorum sensing system; Vibrio harveyi JMH597 AI-2 luminescence/OD600 ratio, 9 h; active compounds read low; strain lacks LuxN and CqsS sensors; 0 = neutral-control median; activity change, % at 7.5 µM; 300,000 tested, 0.4% active; in the data active = activity change below about -75%, passing the limit was not always enough; inconclusive = no clear call, values can overlap the other calls;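 note: luminescence divided by OD600 gain over 9 h not by final OD600 alone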
# T cruzi repl: blocks replication of Trypanosoma cruzi | inhibition, % (concentration not given with the values) | AID 1885 | T. cruzi beta-gal in NIH3T3, luminescence, 90 h | 300,000 tested, 1.4% active;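 active = mean inhibition across valid replicates above about 55%, limit read from the data; inconclusive = mean below that limit but half or more replicates reach it; inactive = mean below it, under half of replicates reach it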;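 note: signal also drops with host cell toxicity which is not excluded here; 0% = plate median of DMSO wells and 100% = zero luminescence signal; higher percent means less beta-gal luminescence so fewer parasites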
#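 Test system: β-gal T. cruzi (Tulahuen C4) inside NIH/3T3 cells / Quantity: 5,000 cells/well / Measured by: luminescence from GalScreen with 0.05% NP40, read after 60 min / Medium: DMEM plus 2% FBS / Measure: parasite load inhibition, % / Reagent: Tulahuen C4 trypomastigotes, 5000/well / Schedule: co-culture of at least 90 h after 3 h attachment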
# Numbers without * were called inactive; ? = inconclusive; nt = not tested or not shown. Sampled rows, rich in hits. Any-hit rate of the full collection: about 2.8%.
SMILES,PP1 inh,pCIP destab,UBC13 inh,AI-2 QS modul,T cruzi repl
Cc1ccc2nc(N3C(=O)C(O)=C(C(=O)c4ccc(C)o4)C3c3ccco3)sc2c1 (stereo unspecified),16*,nt,-56,nt,nt
CN(C)CCNC(=O)c1ccc(Sc2ccc(Br)cc2)c([N+](=O)[O-])c1,0,-4,14,7,77*
O=c1c2cccc3c2c(nn1CN1CCOCC1)-c1ccccc1-3,2,6,1,7,1
Cc1cccc(C)c1NC(=O)CNC(=O)C(C)NC(C)c1ccccc1Br (stereo unspecified),4,nt,-3,nt,nt
CCCCC1=CC2=C(c3ccco3)C(=O)C(C)(OC(=O)c3ccc(OC)cc3)C(=O)C2=CN1Cc1ccc2c(c1)OCO2 (stereo unspecified),24*,2,?,37,-1
CCN1/C(=C/C=C/c2oc3ccc4ccccc4c3[n+]2CC)Oc2ccc3ccccc3c21,49*,-667,?,25,39
COc1ccc(N=Cc2c(O)[nH]c3ccccc23)cc1,-6,-17,-28,2,1
O=C(Nc1cccc(F)c1)NC1CCN(Cc2ccccc2)CC1,2,-16,12,-12,60*
Cc1ccc(S(=O)(=O)N2CCN(c3ccccc3)CC2)s1,nt,nt,10,nt,nt
COc1ccc(S(=O)(=O)NC(C(=O)NCCc2ccccn2)C(C)C)cc1 (stereo unspecified),-2,3,1,0,-21
Cc1nc(N)nc(N)c1/C=C/C(C)(C)c1ccc(Cl)cc1,nt,-10,nt,-89*,60*
CCc1ccc(/C=C\C(=O)N2CCCC2)cc1,0,nt,-8,-10,9
Cc1cc(C(=O)NCCc2ccc(S(N)(=O)=O)cc2)c(C)o1,-1,-1,5,7,14
CSCc1cc(N(C)c2ccccc2)nc(-c2ccccn2)n1,15,-3,2,17,60*
O=S(=O)(c1cccc(Br)c1)N1CCN(c2ccnc3cc(Cl)ccc23)CC1,6,-6,6,-2,25
Cc1cc(Br)ccc1NC(=O)CN1C(=O)C2C3CC(c4ccccc4)C(C3)C2C1=O (stereo unspecified),5,-8,-4,-13,56*
CCCCn1c(=O)[nH]c(=O)c2c1nc(COC(=O)c1c(C)noc1C)n2CCC,-1,-5,7,4,9
Cc1ccc2nc(Cl)c3cc(C(=O)N(CCN(C)C)Cc4ccco4)sc3c2c1,-1,-2,25,20,56*
O=C(COc1ccc(Br)cc1Cl)NC1CCN(Cc2ccccc2)CC1,-3,-3,8,11,61*
O=C(O)CN1C(=O)/C(=C\c2cc(Br)ccc2OCc2ccccc2F)SC1=S,16*,-4,-6,-2,3
c1ccc(-c2nc(N3CCCCCC3)nc(-n3ccnc3)n2)cc1,3,-2,7,30,53
CCN1CCN(CC(=O)Nc2ccc(S(=O)(=O)N3C(C)CCCC3C)cc2)CC1 (stereo unspecified),-6,5,-9,12,58*
CCOC(=O)c1c(NC(=O)CSc2nnnn2-c2ccccc2OCC)sc2c1CC(C)(C)NC2(C)C,2,nt,13,30,57*
Cc1ccc(S(=O)(=O)N2CCCCC2)cc1NC(=O)Cn1c(=O)cnc2ccccc21,-2,-2,-1,13,13
CN(C)c1cccc(NC2=CC(=[N+]3CCOCC3)CC(C)(C)C2)c1,-3,-14,-17,25,11
SMILES,PP1 inh,pCIP destab,UBC13 inh,AI-2 QS modul,T cruzi repl
Cc1ccc2nc(N(CCCN(C)C)C(=O)CN3C(=O)c4ccccc4C3=O)sc2c1,1,7,19,14,61*
CCN1CCN(c2ccc(S(=O)(=O)N3CCCCC3)cc2NC(=O)c2cccc(C)c2[N+](=O)[O-])CC1,0,nt,3,4,41
COc1cc(CN2CCCC(CO)(Cc3cccc(Cl)c3)C2)cc(OC)c1O (stereo unspecified),0,0,4,12,15
CC(=O)c1cccc(CN2CCCC(CCC(=O)NCc3ccc(F)c(F)c3)C2)c1 (stereo unspecified),-3,-17,0,-1,76*
CC(NC(=O)c1cccc(Cn2cc([N+](=O)[O-])cn2)c1)c1ccc(C(C)(C)C)cc1 (stereo unspecified),5,-7,-12,5,55*
Fc1ccc(-c2nnc3ccc(N4CCCC4)nn23)cc1,1,2,8,21,4
Cc1ccc(C)c(N2N=C(C(=O)Nc3nccs3)CCC2=O)c1,1,-6,-8,13,-9
Cc1ccc(S(=O)(=O)c2nnn3c2nc(N2CCCCC2)c2ccccc23)cc1,-3,-7,12,-3,61*
C[C@@H](C(=O)NCCc1ccccc1)N1C(=O)N2CCc3c([nH]c4ccccc34)[C@@]2(C)C1=O,-5,6,6,15,61*
O=C(Nc1ccc(Cl)c(Cl)c1)Nc1nc(-c2ccccc2)cs1,4,6,-16,38,64*
COc1ccc(CC2(CO)CCN(Cc3nc(C(C)C)cs3)CC2)cc1,-1,-2,3,22,68*
COc1ccc(N(C(C)=O)c2nc3ccccc3[nH]2)cc1,0,0,-1,6,-12
O=C(CCc1ccccc1)Nc1nnc(-c2ccc3c(c2)CCCC3)o1,20*,-5,-16,21,-5
CC(=O)CSc1ccc(-c2nc3cc(C)c(C)cc3[nH]2)cn1,-3,-7,-14,-3,14
CC1=CC(C)(C)N(C(=O)CN2C(=O)c3ccccc3C2=O)c2ccc(C)cc21,2,-13,3,3,-14
COc1ccccc1CN1CC(C(=O)NCCN(C)CCc2ccccc2)CCC1=O (stereo unspecified),-6,-6,2,19,60*
O=C(CNC(=O)c1ccc(Br)o1)Nc1ccncc1,1,nt,-2,7,-10
CCOC(=O)C1=C(C)N(CCCC(=O)O)C(=O)NC1c1ccccc1OS(=O)(=O)c1ccccc1[N+](=O)[O-] (stereo unspecified),0,nt,-11,30,-1
Cc1ccc(-c2nnc(Nc3ccc(CC(N)=O)cc3)c3ccccc23)cc1,1,-1,6,9,60*
Cc1cccc(N2CCN(C(=O)c3ccc4c(c3)NC(=O)C(CSCc3ccc(F)cc3)N4)CC2C)c1 (stereo unspecified),19*,-44,-16,10,-12
NC(N)=Nc1nc(-c2ccccc2)c2ccccc2n1,-6,-4,32,30,81*
CC(=O)O/N=C1\C(=O)N(Cc2ccc(C)cc2)c2ccccc21,nt,-10,4,nt,nt
O=C(CSC1=NS(=O)(=O)c2ccccc2N1)N1CCCCC1,-4,nt,-2,11,-10
Cc1ccc(CN2CCN(Cc3cccc(-n4cccn4)c3)CC2CCO)cc1 (stereo unspecified),-7,7,1,24,10
NC(=S)N/N=C/c1ccc2ccccc2c1,-7,-4,-23,-48,58*
Cc1nc(-c2ccccn2)nc(SCC(=O)c2ccccc2)c1Cl,15*,-18,5,nt,9
